Results published in ChEMBL document CHEMBL4311977, “Design and synthesis of parthenolide and 5-fluorouracil conjugates as potential anticancer agents against drug resistant hepatocellular carcinoma” (Eur J Med Chem, 2019).
The source made the active and inactive calls. The calls are words filed in the database; no cut-off is given here.

Legend:
Bel7402/5-FU [1] = assay: Antiproliferative activity against human Bel7402/5-FU incubated for 72 hrs by MTT assay; assay type: functional, cell-based
Method in brief: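 Bel-7402 and its 5-FU-resistant subline were kept in RPMI-1640 with 10% FBS and 1% penicillin/streptomycin at 37 °C under 5% CO2. Cells were seeded at 5000 per well and left for 12 h, then exposed to a concentration series for 72 h. MTT stock (5 mg/mL) was added for 4 h and the product dissolved in DMSO. OD was read at 570 nm and IC50 obtained by curve fitting.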

[2] = Therapeutic index, ratio of IC50 for mouse 3T3 cells to IC50 for human Bel7402 cells; assay type: toxicity; conditions: mouse 3T3 cells versus human Bel7402 cells, read-out: TI
Bel7402/5-FU [3] = assay: Induction of apoptosis in human Bel7402/5-FU cells assessed as upregulation of Bax expression at 0.5 to 5 uM incubated for 24 hrs by Western blot analysis; assay type: functional, cell-based
Method in brief: (§1)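 Bel-7402/5-FU cells were seeded at 5 × 10⁵ per well and left 12 h, then treated with four concentrations (0.5, 1, 2, 5) for 24 h. Cells were PBS-washed and lysed in RIPA on ice for 30 min, then denatured at 100 °C for 5 min. Lysates went through SDS-PAGE and PVDF transfer, 5% milk blocking for 1 h at room temperature, primary antibodies, and HRP secondary for 2 h at room temperature.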

Bel7402/5-FU [4] = assay: Induction of apoptosis in human Bel7402/5-FU cells assessed as increase in cytochrome C level at 0.5 to 5 uM incubated for 24 hrs by Western blot analysis; assay type: functional, cell-based; method in brief: as §1
Bel7402/5-FU [5] = assay: Induction of apoptosis in human Bel7402/5-FU cells assessed as activation of caspase-3 at 0.5 to 5 uM incubated for 24 hrs by Western blot analysis; assay type: functional, cell-based; method in brief: as §1
Bel7402/5-FU [6] = assay: Induction of apoptosis in human Bel7402/5-FU cells assessed as activation of caspase-9 at 0.5 to 5 uM incubated for 24 hrs by Western blot analysis; assay type: functional, cell-based; method in brief: as §1
Bel7402/5-FU [7] = assay: Increase in ADR intracellular accumulation in human Bel7402/5-FU cells preincubated for 24 hrs followed by adriamycin addition measured after 1 hr by flow cytometry
Bel7402/5-FU [8] = assay: Induction of apoptosis in human Bel7402/5-FU assessed as necrotic cells at 5 uM incubated for 48 hrs by annexinV-FITC/propidium iodide staining based flow cytometry (reference value: 0.157 %)
Bel7402/5-FU [9] = assay: Induction of apoptosis in human Bel7402/5-FU assessed as apoptotic cells at 1 uM incubated for 48 hrs by annexinV-FITC/propidium iodide staining based flow cytometry (reference value: 3.37 +/- 0.47 %)
Bel7402/5-FU [10] = assay: Induction of apoptosis in human Bel7402/5-FU assessed as late apoptotic cells at 2.5 uM incubated for 48 hrs by annexinV-FITC/propidium iodide staining based flow cytometry (reference value: 0.268 to 0.945 %)

For `C=C1C(=O)O[C@H]2[C@H]1CC/C(COC(=O)Cn1cc(F)c(=O)n(Cc3ccc(C(F)(F)F)cc3)c1=O)=C\CC[C@@]1(C)O[C@@H]21`, the IC50 (Bel7402/5-FU [1]) was 2250 nM, the selectivity ratio [2] was 2.3 and the Activity (Bel7402/5-FU [3]) was “Active”. The Activity (Bel7402/5-FU [4]) was “Active”, the Activity (Bel7402/5-FU [5]) was “Active” and the Activity (Bel7402/5-FU [6]) was “Active”. The Activity (Bel7402/5-FU [7]) was “Dose-dependent effect”, the Activity (Bel7402/5-FU [8]) was 1.49 - 1.75% and the Activity (Bel7402/5-FU [9]) was 4.9%. The Activity (Bel7402/5-FU [10]) was 4.86%.
